Source: ChEMBL document CHEMBL1135467 (J Med Chem, 2002)

Assays:
Mu-type opioid receptor [1] = biological target: T1, Mu-type opioid receptor (Rattus norvegicus, UniProt P33535); test: Binding affinity towards Opioid receptor mu 1 by displacing [3H]DAMGO in rat brain membranes.; type: cell membranes
Summary of the method: (§1)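 Rat brain minus cerebellum homogenised in 0.32 M sucrose/10 mM Tris-HCl and spun. The pellet was preincubated 1 h to strip endogenous opioids. GF/B filtration, scintillation counting.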

Mu-type opioid receptor [2] = biological target: T1, Mu-type opioid receptor; test: Inhibitory activity against [3H]DAMGO binding to Opioid receptor mu 1 in rat brain membranes; type: cell membranes; summary of the method: as §1
[3] = Potency for inhibition of forskolin-stimulated cyclic AMP accumulation in SH-SY5Y cells; type: functional, cell-based; conditions: Homo sapiens
Summary of the method: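 SH-SY5Y cells at 85-100% confluence in 24-well plates, in serum-free F12/DMEM with 0.5 mM IBMX, protease inhibitors and DADLE δ-blocker, 10 min at 37 °C. Then 10 µM forskolin plus ligand over a concentration range, 15 min at 37 °C. Ethanol extraction, cAMP measured by commercial kit. Triplicate wells averaged, IC50 fitted.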

T1 sequence (P33535 whole entry): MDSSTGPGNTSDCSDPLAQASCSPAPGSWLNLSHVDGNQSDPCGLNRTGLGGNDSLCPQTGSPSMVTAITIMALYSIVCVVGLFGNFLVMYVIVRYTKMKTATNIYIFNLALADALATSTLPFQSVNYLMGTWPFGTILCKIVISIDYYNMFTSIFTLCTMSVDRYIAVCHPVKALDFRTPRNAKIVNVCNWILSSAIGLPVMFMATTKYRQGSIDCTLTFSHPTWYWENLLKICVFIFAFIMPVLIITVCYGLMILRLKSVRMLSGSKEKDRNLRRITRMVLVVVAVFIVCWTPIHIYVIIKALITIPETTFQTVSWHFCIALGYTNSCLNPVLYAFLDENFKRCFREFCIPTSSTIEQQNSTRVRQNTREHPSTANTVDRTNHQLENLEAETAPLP

Compound	Ki (Mu-type opioid receptor [1]) [nM]	IC50 (Mu-type opioid receptor [2]) [nM]	IC50 [3] [nM]
NC(=O)[C@H](Cc1ccccc1)NC(=O)[C@H](Cc1c[nH]c2ccccc12)NC(=O)[C@@H]1CCCN1C(=O)C[C@@H](N)Cc1ccc(O)cc1	26	990	–
NC(=O)[C@H](Cc1ccccc1)NC(=O)[C@H](Cc1c[nH]c2ccccc12)NC(=O)C[C@H]1CCCN1C(=O)[C@@H](N)Cc1ccc(O)cc1	67	79	45
NC(=O)[C@H](Cc1ccccc1)NC(=O)[C@H](Cc1c[nH]c2ccccc12)NC(=O)C[C@@H]1CCCN1C(=O)[C@@H](N)Cc1ccc(O)cc1	2.1	4	6.53
NC(=O)C[C@H](Cc1ccccc1)NC(=O)[C@H](Cc1c[nH]c2ccccc12)NC(=O)[C@@H]1CCCN1C(=O)[C@@H](N)Cc1ccc(O)cc1	79	80.1	–
NC(=O)[C@H](Cc1ccccc1)NC(=O)C[C@H](Cc1c[nH]c2ccccc12)NC(=O)[C@@H]1CCCN1C(=O)[C@@H](N)Cc1ccc(O)cc1	73	23.3	–
C[C@@H](NC(=O)[C@@H](N)Cc1ccc(O)cc1)C(=O)NCC(=O)N(C)[C@@H](Cc1ccccc1)C(=O)NCCO [DAMGO]	–	–	1.1
NC(=O)[C@H](Cc1ccccc1)NC(=O)[C@H](Cc1c[nH]c2ccccc12)NC(=O)[C@@H]1CCCN1C(=O)[C@@H](N)Cc1ccc(O)cc1 [ENDOMORPHIN-1]	–	–	19.1
